Laboratory results published in ChEMBL document CHEMBL4422695, “Antiangiogenic Activity of Compounds Isolated from Anarrhinum pedatum” (2019).
Active and inactive are the calls of the source. No cut-off for these calls is given here.

Columns and labels:
Danio rerio = species on record: Danio rerio; assay: Antiangiogenic activity in wild type zebrafish 24 hrs post fertilization embryos assessed as reduction in blood vessel growth at 2 uM treated for 48 hrs by alkaline phosphatase assay relative to control; assay type: functional
Procedure, shortened: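 Wild-type zebrafish embryos from natural mating, raised at 28.5 °C; healthy embryos selected at 24 hpf, dechorionated, one per well in 100 μL embryo water with agent (2 μM) in DMSO 0.2% v/v, 10 per group, exposed 24–72 hpf. Ethanol-dehydrated, diethanolamine buffer (1 M, pH 9.8) washes, p-nitrophenyl phosphate 0.5 mg/mL 30 min RT, NaOH stop, OD 405 nm; percent of control, ≥3 repeats, t-test.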

Chorioallantoic membrane [1] = assay: Antiangiogenic activity in chicken fertilized egg chorioallantoic membrane at 2 uM after 48 hrs by stereomicroscopic analysis relative to control; assay type: functional, tissue-based; conditions: Gallus gallus
Procedure, shortened: (§1)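 Fertilized chicken eggs incubated at 37 °C, positioned horizontally and rotated; 1 cm2 window opened on day 4, malformed or dead embryos excluded. Test agents at 2 μM (100 μL/egg) or retinoic acid at 3 μM, in DMSO (0.2% v/v) in Tris buffer pH 7.4; ten eggs/group. Reincubated 2 days. CAM microvasculature imaged under stereomicroscope, standardized area quantified; percent of vehicle control, three repeats, t-test.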

Chorioallantoic membrane [2] = assay: Antiangiogenic activity in chicken fertilized egg chorioallantoic membrane assessed as appearance of less dense microvasculature at 2 uM after 48 hrs by stereomicroscopic analysis; assay type: functional, tissue-based; conditions: Gallus gallus; procedure, shortened: as §1
Chorioallantoic membrane [3] = assay: Antiangiogenic activity in chicken fertilized egg chorioallantoic membrane at 3 uM after 48 hrs by stereomicroscopic analysis relative to control; assay type: functional, tissue-based; conditions: Gallus gallus; procedure, shortened: as §1
Chorioallantoic membrane [4] = assay: Antiangiogenic activity in chicken fertilized egg chorioallantoic membrane assessed as reduction in capillary formation at 3 uM after 48 hrs by stereomicroscopic analysis; assay type: functional, tissue-based; conditions: Gallus gallus; procedure, shortened: as §1

| SMILES | Activity (Danio rerio) | Activity (Chorioallantoic membrane [1]) | Activity (Chorioallantoic membrane [2]) | other results |
| --- | --- | --- | --- | --- |
| O=C(/C=C/c1ccccc1)OC[C@H]1O[C@@H](O[C@@H]2OC=C[C@@]3(O)[C@H](O)[C@@H]4O[C@]4(CO)[C@@H]23)[C@H](O)[C@@H](O)[C@@H]1O | inactive | – | – | – |
| C[C@]1(O)CC[C@@H]2C(C(=O)O[C@@H]3CO[C@](O)(CO)[C@@H](O)[C@@H]3O)=CO[C@@H](O[C@@H]3O[C@H](COC(=O)C=Cc4ccc(O)cc4)[C@@H](O)[C@H](O)[C@H]3O)[C@@H]21 (mixture of isomers) | inactive | – | – | – |
| C/C(=C\CO)CC/C=C(\C)C(=O)O[C@@H]1[C@@H]2O[C@]2(C)[C@H]2[C@H](O[C@@H]3O[C@H](CO)[C@@H](O)[C@H](O)[C@H]3O)OC=C[C@@]12O | 48.33% | 29.6% | Active | – |
| C=C[C@@](C)(O)CC/C=C(\C)C(=O)OC[C@H]1O[C@@H](O[C@@H]2OC=C(C(=O)O[C@@H]3CO[C@](O)(CO)[C@@H](O)[C@@H]3O)[C@H]3CC[C@](C)(O)[C@@H]23)[C@H](O)[C@@H](O)[C@@H]1O | 72.72% | 21.5% | Active | – |
| C=C[C@@](C)(O)CC/C=C(\C)C(=O)O[C@@H]1O[C@H](CO)[C@@H](O)[C@H](O)[C@H]1O | 56.98% | 29% | Active | – |
| C[C@]12O[C@H]1[C@@H](OC(=O)C=Cc1ccc(O)cc1)[C@]1(O)C=CO[C@@H](O[C@@H]3O[C@H](CO)[C@@H](O)[C@H](O)[C@H]3O)[C@@H]12 (mixture of isomers) | 77.38% | – | – | – |
| C[C@]12O[C@H]1[C@@H](O)[C@]1(O)C=CO[C@@H](O[C@@H]3O[C@H](CO)[C@@H](O)[C@H](O)[C@H]3O)[C@@H]12 [ANTIRRHINOSIDE] | 81% | 29.9% | Active | – |
| C/C(=C\CO)CC/C=C(\C)C(=O)O[C@@H]1O[C@H](CO)[C@@H](O)[C@H](O)[C@H]1O | 79.82% | – | – | – |
| CC1=C(/C=C/C(C)=C/C=C/C(C)=C/C(=O)O)C(C)(C)CCC1 | – | – | – | Activity (Chorioallantoic membrane [3]): 45%; Activity (Chorioallantoic membrane [4]): Active |
| COc1cc2c(cc1O)CC[C@@H]1[C@@H]2CC[C@]2(C)[C@@H](O)CC[C@@H]12 [2-METHOXYESTRADIOL] | 52% | – | – | – |

The next lines start with results.

| Activity (Danio rerio) | SMILES | Activity (Chorioallantoic membrane [1]) | Activity (Chorioallantoic membrane [2]) | other results |
| --- | --- | --- | --- | --- |
| inactive | C/C(=C\CO)CC/C=C(\C)C(=O)O[C@@H]1[C@@H]2O[C@]2(CO)[C@H]2[C@H](O[C@@H]3O[C@H](CO)[C@@H](O)[C@H](O)[C@H]3O)OC=C[C@@]12O | – | – | – |
| inactive | C/C(=C\CO)CC/C=C(\C)C(=O)O[C@@H]1[C@@H]2O[C@]2(C)[C@H]2[C@H](O[C@@H]3O[C@H](CO)[C@@H](O)[C@H](O)[C@H]3O)OC=C[C@@]12OC(=O)/C(C)=C/CC/C(C)=C/CO | – | – | – |
| inactive | C[C@]12O[C@H]1[C@@H](OC(=O)/C=C/c1ccccc1)[C@]1(O)C=CO[C@@H](O[C@@H]3O[C@H](CO)[C@@H](O)[C@H](O)[C@H]3O)[C@@H]12 | 23.9% | Active | – |
| inactive | C/C(=C\CO[C@@H]1O[C@H](CO)[C@@H](O)[C@H](O)[C@H]1O)CC/C=C(\C)C(=O)O[C@@H]1O[C@H](CO)[C@@H](O)[C@H](O)[C@H]1O | – | – | – |
| inactive | C/C(=C\CO)CC/C=C(\C)C(=O)OC[C@H]1OC(O)[C@H](O)[C@@H](O)[C@@H]1O (some centres not stated) | – | – | – |
| inactive | C=C[C@@](C)(O)CC/C=C(\C)C(=O)O[C@@]12C=CO[C@@H](O[C@@H]3O[C@H](CO)[C@@H](O)[C@H](O)[C@H]3O)[C@@H]1[C@@]1(CO)O[C@H]1[C@H]2OC(=O)/C(C)=C/CC/C(C)=C/CO | 31.4% | Active | – |
| inactive | C=C[C@@](C)(O)CC/C=C(\C)C(=O)O[C@@]12C=CO[C@@H](O[C@@H]3O[C@H](CO)[C@@H](O)[C@H](O)[C@H]3O)[C@@H]1[C@@]1(C)O[C@H]1[C@H]2OC(=O)/C(C)=C/CC/C(C)=C/CO | – | – | – |
| inactive | C/C(=C\CO)CC/C=C(\C)C(=O)O[C@@H]1[C@@H]2O[C@]2(CO)[C@H]2[C@H](O[C@@H]3O[C@H](CO)[C@@H](O)[C@H](O)[C@H]3O)OC=C[C@@]12OC(=O)/C(C)=C/CC/C(C)=C/CO | – | – | – |
| inactive | C/C(=C/CO)CC/C=C(\C)C(=O)OC[C@H]1O[C@@H](O[C@@H]2OC=C(C(=O)O[C@@H]3CO[C@](O)(CO)[C@@H](O)[C@@H]3O)[C@H]3CC[C@](C)(O)[C@@H]23)[C@H](O)[C@@H](O)[C@@H]1O | – | – | – |
